Screening results (PubChem BioAssay)
T cruzi inh: inhibitors of intracellular T. cruzi growth, primary screen, luminescence, NIH3T3 host cells. T. cruzi beta-gal in NIH3T3, 90 h. AID 1885, 2009. actives 1.4% (n = 300,000). inhibition, % (concentration not given with the values);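 active = mean inhibition across valid replicates above about 55%, limit read from the data; inconclusive = mean below that limit but half or more replicates reach it; inactive = mean below it, under half of replicates reach it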;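 note: signal also drops with host cell toxicity which is not excluded here; 0% = plate median of DMSO wells and 100% = zero luminescence signal; higher percent means less beta-gal luminescence so fewer parasites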
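System: Mouse NIH/3T3 fibroblasts infected with β-gal-expressing T. cruzi Tulahuen C4 | Quantity: NIH/3T3 cells, 5,000 per well | Reagent: 5000 reporter trypomastigotes per well | Dosing: Compound pinned at 50 nL/well, DMSO | Schedule: 3 h host attachment, then at least 90 h co-culture | Detection: GalScreen luminescence, 60 min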
SKKanGAS inh: S. pyogenes SKKanGAS growth inhibitors in kanamycin, primary screen, streptokinase expression inhibitor project, SKKanGAS strain, BacTiter-Glo luminescence; 6 h; inhibition, % at 7.5 µM; actives 1.3% (n = 300,000);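 active = mean replicate score, as percent of positive control median, at least 50; inconclusive = mean below 50 but one replicate at or above 50; inactive = mean and every replicate below 50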;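 note: strain carries kanamycin resistance gene driven by streptokinase promoter and grows in 40 µg/ml kanamycin; loss of luminescence reflects streptokinase promoter inhibition or plain growth inhibition; 0% = median of DMSO wells and 100% = positive control at its reference dose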
HIF act: HIF pathway transcriptional activators, primary screen, cell-based, U2OS HRE-luciferase, luminescence. U2OS HRE-luciferase reporter; normalized: DMSO 0%, desferrioxamine 100%. activation, % at 7.5 µM (by protocol). actives 0.32% (n = 300,000). AID 1910, 2009;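 active = mean activation of at least 10% of the iron chelator positive control signal, with at least half of replicates also reaching 10%; inconclusive = mean and replicate majority disagree about reaching 10%; inactive = mean and most replicates under 10%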
CSC inhib: cancer stem cell viability inhibitors, primary screen, luminescence. inhibition, % at 7.5 µM. actives 1.1% (n = 300,000). cancer stem cell-like cells viability; in the data active = inhibition above about 75%; inconclusive = no clear call, values can overlap the other calls; tested in HMLE shEcad cells
PfHsp90 set2: growth inhibition of PfHsp90-expressing yeast, primary screen, antimalarial PfHsp90 inhibitor project, S. cerevisiae, BacTiter-Glo luminescence, single point, set 2 | AID 504621, 2011 | actives 0.32% (n = 310,000) | BacTiter-Glo ATP, 48 h; yeast lacking PDR1 and PDR3 efflux regulators | inhibition, % at 9.4 µM;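 active = every replicate shows inhibition above about 80%, whatever the replicate mean, limit read from the data; inconclusive = mean inhibition reaches the set limit but some replicate falls short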;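 note: 0% = DMSO neutral controls and 100% = 20 µM radicicol positive controls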
Beta cell apopt: inhibitors of cytokine-induced beta cell apoptosis, primary screen, luminescence; protection from apoptosis, % (test concentration not listed); AID 435005, 2010; actives 0.8% (n = 300,000); INS-1E cytokine-induced death, ATP luminescence, 48 h; percent of positive-control rescue, neutral wells zero;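 active = Every replicate reaches about 75%, or at least half do and their mean reaches it too, limit read from the data; inconclusive = At least half of replicates reach the limit but their mean does not; inactive = Under half of replicates reach the limit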;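 note: 0% = cytokine-treated negative control wells and 100% = positive control rescue; higher means more ATP so stronger rescue from cytokine killing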
Numbers without * were called inactive; ? = inconclusive; . = not tested or not shown. Compounds with a hit are over-represented: about 3.6% of the library has one in this group of screens.

SMILES	T cruzi inh	SKKanGAS inh	HIF act	CSC inhib	PfHsp90 set2	Beta cell apopt
CC(C)Nc1nc(Cl)nc(NNC(=O)C(C)Oc2ccccc2)n1 (centres undefined)	-11.3	3.2	-0.6	9.4	.	-4.7
CN1CCN(C(c2ccc(Cl)cc2)c2cc(Cl)c3cccnc3c2O)CC1 (centres undefined)	44.5	101.0*	4.8	-16.0	105.8*	67.8
CCOC(=O)c1c(NC(=O)c2c(-c3ccccc3)noc2C)sc(C)c1-c1ccccc1	63.1*	1.9	-2.2	39.7	0.6	5.8
Cn1nc([N+](=O)[O-])c(C(C#N)c2ccccn2)c(Cl)c1=O (centres undefined)	63.8*	.	-0.1	88.4*	-77.1	-39.7
O=C(NCc1cccnc1)/C(=C/c1ccc(-c2cccc(Cl)c2)o1)S(=O)(=O)c1ccccc1	48.3	-1.7	4.9	100.2*	13.8	112.2*
O=S(=O)(NC(=NCc1ccccc1)c1ccccc1)c1ccc(Br)cc1	-2.4	52.4*	0.0	-8.9	13.4	.
c1ccc(-n2ncc3c(NCc4ccco4)ncnc32)cc1	-10.9	10.3	9.5*	38.0	-5.9	3.6
NS(=O)(=O)c1ccc(NC(=O)CN2CCN(S(=O)(=O)c3cccs3)CC2)cc1	.	.	.	.	-1.6	.
CSCc1cc(N(C)c2ccccc2)nc(-c2ccccn2)n1	60.1*	75.4*	-1.2	39.0	-8.6	54.8
CCN(CC)CCCNC(=O)c1ccc(OCC(=O)Nc2ccccc2C(F)(F)F)c(OC)c1	54.8*	-14.2	-0.1	-14.3	18.0	-4.7
COc1ccc(/C=N/n2c(C)nc3c([nH]c4ccccc43)c2=O)cc1CN1CCCC(C)(C)C1	33.6	69.7*	-0.2	0.9	5.5	26.0
COc1cccc(CN(C)C(=O)c2cc(COc3ccc4ncccc4c3)on2)c1	27.4	11.7	0.5	8.1	5.6	76.5*
CC(C)Oc1ccc(Cc2cnc(N)nc2N)cc1	23.1	20.5	0.2	-1.2	-24.5	.
Cc1ccccc1C(=O)N1CCN(c2ccc(NC(=O)c3ccc4c(c3)OCO4)cc2)CC1	11.8	8.8	0.5	77.0*	.	4.3
CCOC(=O)c1ccc(-n2[nH]c(-c3ccccc3)cc2=O)cc1	0.2	32.1	0.4	79.0*	2.3	11.7
Cc1ccc(CCNC(=O)CN2C(=O)COc3ccccc32)cc1	67.0*	-2.5	.	-4.5	2.6	2.7
CC1(C)O[C@@H]2[C@H](O1)[C@@H](COS(=O)(=O)O)O[C@H]2n1c(=S)[nH]c2c(=O)[nH]c(N)nc21	.	.	.	1.1	36.9	-4.4
O=C(NC(NC(=S)Nc1c(Cl)cc(Cl)cc1Cl)C(Cl)(Cl)Cl)OCc1ccccc1 (centres undefined)	73.8*	86.3*	0.6	31.7	.	44.3
CSc1nc(SCC(=O)NC(c2ccccc2)c2ccccc2)c2c3c(sc2n1)CN(C)CC3	64.3*	10.9	-0.1	34.9	.	30.4
COc1ccc(C)cc1NC(=O)NC1CCCc2ccccc21 (centres undefined)	11.2	51.4*	-0.5	2.1	-4.1	6.8
CCn1c(=NC(=O)c2ccc(S(=O)(=O)N3CCOCC3)cc2)sc2cccc(OC)c21	45.6	2.4	-2.5	32.7	-47.7	88.0*
COc1cccc(NC(=O)Nc2cc(C(=O)O)ccc2C)c1	-3.6	0.5	-0.6	-8.5	-14.4	-6.7
O=C(NC(=S)Nc1ccc(N2CCCCC2)c(Cl)c1)c1ccc2c(c1)OCCO2	8.8	10.9	3.0	88.6*	-5.5	.
CC(=NNC(=S)Nc1cccc(Cl)c1)c1ccccn1	.	.	.	.	124.4*	.
CCN1CCN(c2ccc(S(=O)(=O)N3CCCCC3)cc2NC(=O)Cc2ccc(Cl)c(Cl)c2)CC1	63.0*	-13.4	0.1	-3.1	-3.0	13.8
SMILES	T cruzi inh	SKKanGAS inh	HIF act	CSC inhib	PfHsp90 set2	Beta cell apopt
CN(C)/C=C/C(=O)c1ccc2noc(-c3ccccc3)c2c1	-9.4	9.8	-0.4	1.6	105.5*	-13.7
Clc1ccc2c(N/N=C/c3cccnc3)ccnc2c1	65.0*	-23.5	0.6	-0.5	-9.5	25.9
COc1cccc(-c2cc(C(F)(F)F)nc(N3CCC(C)CC3)n2)c1	17.0	67.5*	-0.9	45.5	14.0	1.9
CC(NC(=O)c1cccc(S(=O)(=O)N(C)c2ccccc2)c1)c1cccnc1 (centres undefined)	.	.	.	-6.6	10.5	2.9
O=C(/C=C/c1ccccc1)NC(NC(=S)Nc1cccc(Cl)c1)C(Cl)(Cl)Cl (centres undefined)	59.0*	100.9*	1.0	71.7	-17.0	.
CN(C)S(=O)(=O)c1ccc(N2CCCC2)c(C(=O)NCC2CCCO2)c1 (centres undefined)	-3.1	18.9	0.1	-3.9	.	-1.1
CSCCC(NC(=O)c1ccccc1Br)C(=O)NNC(=O)c1cc(C)oc1C (centres undefined)	.	.	.	-0.3	4.5	-2.9
CCC(=O)NC(NC(=S)Nc1cccc2cccnc12)C(Cl)(Cl)Cl (centres undefined)	-15.0	1.3	-0.6	-4.8	10.5	-5.5
OC(CNCc1ccco1)Cn1c2ccc(Br)cc2c2cc(Br)ccc21 (centres undefined)	42.0	51.7*	1.6	106.0*	43.8	2.8
O=c1c2cn[nH]c2[nH]c(=S)n1-c1cccc(Cl)c1	-14.8	-18.1	0.6	-9.3	32.3	6.0
O=C(CN(c1cccc(C(F)(F)F)c1)S(=O)(=O)c1ccc(Cl)c([N+](=O)[O-])c1)NCc1ccccc1	-7.8	2.7	-0.3	85.3*	-5.5	-8.1
O=C(N/N=C/c1ccccc1C(=O)O)c1ccccc1Br	-15.4	7.1	-0.2	.	.	4.3
CC1CCC(NC(=O)c2ccc(COc3ccccc3)o2)CC1 (centres undefined)	4.4	-10.2	0.2	14.4	-15.1	-5.4
Cc1cnc(C(=O)Nc2ccc(C)c(S(=O)(=O)N3CCCCCC3)c2)cn1	.	.	.	.	2.6	.
Cc1[nH]c2c(ccc3ccccc32)c1C1C(CCN)C1(C)C (centres undefined)	64.8*	9.4	-0.3	61.6	.	?
CN1/C(=C/C(=S)NC(=O)C2(C)CC2(Cl)Cl)C(C)(C)c2ccccc21 (centres undefined)	54.5*	28.3	-0.8	8.9	27.1	49.3
Cc1ccc(C(=O)N/C(=C\c2ccc(-c3cc(Cl)ccc3Cl)o2)C(=O)NCc2cccnc2)cc1	41.2	26.6	-0.3	-9.4	2.8	-3.3
COc1ccc(-c2cc(C(F)F)n3ncc(C(=O)N4CCCCC4)c3n2)cc1	89.3*	11.7	-0.2	3.7	-10.8	-1.4
COc1cc([N+](=O)[O-])cc(/C=C2/SC(=S)N(Cc3ccccc3)C2=O)c1O	10.6	41.0	-1.7	92.2*	8.5	17.4
COc1cccc(-c2cc(C(F)(F)F)nc(N3CCOCC3)n2)c1	33.7	4.1	0.4	-1.3	1.6	-0.5
O=C(CNS(=O)(=O)c1ccc(Br)cc1)N1CCN(Cc2ccccc2)CC1	5.4	0.2	-0.3	2.1	-9.6	.
